Experiments:
[1] = molecular target: T1, Interstitial collagenase (Homo sapiens, UniProt P03956); experiment: Inhibition of human recombinant MMP1
T1 sequence (P03956 whole entry): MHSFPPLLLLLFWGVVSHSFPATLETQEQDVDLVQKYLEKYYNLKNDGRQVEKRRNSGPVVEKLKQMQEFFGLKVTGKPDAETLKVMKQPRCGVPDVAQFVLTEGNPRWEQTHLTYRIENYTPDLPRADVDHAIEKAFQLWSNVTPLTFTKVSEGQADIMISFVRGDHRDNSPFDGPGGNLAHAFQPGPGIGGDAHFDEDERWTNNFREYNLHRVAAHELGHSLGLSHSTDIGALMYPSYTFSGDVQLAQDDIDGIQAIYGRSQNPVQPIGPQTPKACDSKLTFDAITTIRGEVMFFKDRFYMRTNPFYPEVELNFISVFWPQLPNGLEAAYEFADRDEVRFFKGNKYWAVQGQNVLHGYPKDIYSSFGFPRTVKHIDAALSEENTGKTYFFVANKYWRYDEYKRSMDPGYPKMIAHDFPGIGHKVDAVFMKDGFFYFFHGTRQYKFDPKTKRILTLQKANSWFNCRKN
Outline: (§1)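 Purified human recombinant enzyme tested at four different concentrations against the matching colorimetric or fluorescent peptide substrate for 3 h, with inhibitor at four to six concentrations. Activity was read as a colour or fluorescence change on a plate reader, and IC50 was calculated from these readings.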

[2] = molecular target: T2, 72 kDa type IV collagenase (Homo sapiens, UniProt P08253); experiment: Inhibition of human recombinant MMP2
Outline: (§2)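 Human recombinant enzymes each incubated at four concentrations with a suitable colorimetric or fluorogenic peptide substrate for 3 h. Inhibitor tested at four to six concentrations. Activity read as colorimetric or fluorescence change on a plate reader.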
Target sequence in this assay (P08253 whole entry): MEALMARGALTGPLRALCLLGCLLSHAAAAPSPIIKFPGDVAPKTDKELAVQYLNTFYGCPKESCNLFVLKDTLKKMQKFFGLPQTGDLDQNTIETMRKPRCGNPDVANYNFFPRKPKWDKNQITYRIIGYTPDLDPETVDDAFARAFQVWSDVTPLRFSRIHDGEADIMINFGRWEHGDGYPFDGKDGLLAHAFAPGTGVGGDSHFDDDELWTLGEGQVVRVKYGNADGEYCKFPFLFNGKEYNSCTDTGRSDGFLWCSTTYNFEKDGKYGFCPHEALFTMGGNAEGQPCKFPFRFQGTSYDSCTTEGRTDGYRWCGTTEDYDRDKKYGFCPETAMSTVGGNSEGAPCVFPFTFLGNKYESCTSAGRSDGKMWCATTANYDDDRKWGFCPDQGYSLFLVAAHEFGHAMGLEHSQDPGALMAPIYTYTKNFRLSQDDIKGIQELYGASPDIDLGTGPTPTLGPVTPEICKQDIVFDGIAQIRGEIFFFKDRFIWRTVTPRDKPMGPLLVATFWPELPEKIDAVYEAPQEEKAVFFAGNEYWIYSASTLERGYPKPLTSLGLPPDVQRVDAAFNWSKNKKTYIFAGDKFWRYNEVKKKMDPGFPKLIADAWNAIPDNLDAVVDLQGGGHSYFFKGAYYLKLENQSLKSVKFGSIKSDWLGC

[3] = molecular target: Stromelysin-1 (Homo sapiens, UniProt P08254); experiment: Inhibition of human recombinant MMP3; outline: as §2
Stromelysin-1, sequence (P08254 whole entry): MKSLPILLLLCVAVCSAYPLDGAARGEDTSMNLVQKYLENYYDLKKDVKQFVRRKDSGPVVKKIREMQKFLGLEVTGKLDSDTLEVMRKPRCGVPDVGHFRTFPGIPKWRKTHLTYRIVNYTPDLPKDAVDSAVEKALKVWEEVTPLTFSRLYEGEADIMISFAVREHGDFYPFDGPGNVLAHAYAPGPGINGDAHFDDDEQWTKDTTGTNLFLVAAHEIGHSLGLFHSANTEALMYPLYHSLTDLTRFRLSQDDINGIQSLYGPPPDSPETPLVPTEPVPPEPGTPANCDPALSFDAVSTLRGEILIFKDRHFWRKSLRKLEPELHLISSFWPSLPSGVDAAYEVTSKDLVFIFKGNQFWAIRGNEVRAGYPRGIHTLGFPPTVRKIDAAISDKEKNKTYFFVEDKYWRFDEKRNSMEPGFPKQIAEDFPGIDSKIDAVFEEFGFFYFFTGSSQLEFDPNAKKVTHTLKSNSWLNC

[4] = molecular target: Neutrophil collagenase (Homo sapiens, UniProt P22894); experiment: Inhibition of human recombinant MMP8; outline: as §2
Neutrophil collagenase, sequence (P22894 whole entry): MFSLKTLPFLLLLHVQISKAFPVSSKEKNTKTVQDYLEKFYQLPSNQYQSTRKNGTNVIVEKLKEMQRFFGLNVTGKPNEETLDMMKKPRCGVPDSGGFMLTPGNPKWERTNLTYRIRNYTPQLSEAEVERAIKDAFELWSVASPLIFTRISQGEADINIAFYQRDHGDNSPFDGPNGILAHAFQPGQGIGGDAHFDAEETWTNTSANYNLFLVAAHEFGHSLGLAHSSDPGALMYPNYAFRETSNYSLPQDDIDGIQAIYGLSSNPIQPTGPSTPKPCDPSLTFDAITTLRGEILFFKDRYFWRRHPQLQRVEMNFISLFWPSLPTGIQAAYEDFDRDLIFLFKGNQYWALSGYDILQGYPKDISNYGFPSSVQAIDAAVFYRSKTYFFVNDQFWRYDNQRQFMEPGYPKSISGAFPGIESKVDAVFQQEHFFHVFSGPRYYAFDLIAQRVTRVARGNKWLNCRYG

[5] = molecular target: Matrix metalloproteinase-9 (Homo sapiens, UniProt P14780); experiment: Inhibition of human recombinant MMP9; outline: as §2
Matrix metalloproteinase-9, sequence (P14780 whole entry): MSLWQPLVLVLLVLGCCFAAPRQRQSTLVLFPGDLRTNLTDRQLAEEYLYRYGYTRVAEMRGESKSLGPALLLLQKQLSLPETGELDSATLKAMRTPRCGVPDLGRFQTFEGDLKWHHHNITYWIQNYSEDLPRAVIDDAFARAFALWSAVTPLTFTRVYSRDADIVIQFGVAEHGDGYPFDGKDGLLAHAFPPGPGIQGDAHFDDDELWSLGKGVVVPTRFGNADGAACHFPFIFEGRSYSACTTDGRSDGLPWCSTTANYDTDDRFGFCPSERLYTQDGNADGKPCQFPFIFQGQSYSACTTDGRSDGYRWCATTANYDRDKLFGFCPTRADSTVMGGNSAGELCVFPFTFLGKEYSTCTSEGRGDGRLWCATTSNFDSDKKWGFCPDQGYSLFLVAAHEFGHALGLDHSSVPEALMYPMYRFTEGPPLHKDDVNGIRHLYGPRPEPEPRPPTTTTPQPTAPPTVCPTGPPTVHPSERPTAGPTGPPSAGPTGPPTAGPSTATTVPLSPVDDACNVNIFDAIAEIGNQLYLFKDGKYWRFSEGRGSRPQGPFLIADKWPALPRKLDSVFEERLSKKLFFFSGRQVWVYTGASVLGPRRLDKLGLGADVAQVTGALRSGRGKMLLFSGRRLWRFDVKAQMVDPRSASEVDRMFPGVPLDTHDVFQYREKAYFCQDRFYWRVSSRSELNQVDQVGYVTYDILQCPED

[6] = molecular target: Macrophage metalloelastase (Homo sapiens, UniProt P39900); experiment: Inhibition of human recombinant MMP12; outline: as §1
Macrophage metalloelastase, sequence (P39900 whole entry): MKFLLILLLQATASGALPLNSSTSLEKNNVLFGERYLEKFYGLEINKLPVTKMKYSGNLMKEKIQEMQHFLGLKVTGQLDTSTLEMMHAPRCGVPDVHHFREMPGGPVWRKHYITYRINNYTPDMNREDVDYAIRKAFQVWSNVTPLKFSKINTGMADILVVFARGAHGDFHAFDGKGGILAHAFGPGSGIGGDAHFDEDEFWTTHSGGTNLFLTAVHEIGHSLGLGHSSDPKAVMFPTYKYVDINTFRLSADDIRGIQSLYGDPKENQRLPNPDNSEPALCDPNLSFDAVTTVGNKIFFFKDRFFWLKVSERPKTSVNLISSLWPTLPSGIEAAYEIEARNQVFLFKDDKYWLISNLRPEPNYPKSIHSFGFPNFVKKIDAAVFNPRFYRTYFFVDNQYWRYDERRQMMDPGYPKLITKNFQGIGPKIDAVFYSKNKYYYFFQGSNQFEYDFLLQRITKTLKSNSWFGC

[7] = molecular target: Collagenase 3 (Homo sapiens, UniProt P45452); experiment: Inhibition of human recombinant MMP13; outline: as §2
[8] = molecular target: Disintegrin and metalloproteinase domain-containing protein 17 (Homo sapiens, UniProt P78536); experiment: Inhibition of human recombinant TACE; outline: as §1
Disintegrin and metalloproteinase domain-containing protein 17, sequence (P78536 whole entry, the tested form may be a part): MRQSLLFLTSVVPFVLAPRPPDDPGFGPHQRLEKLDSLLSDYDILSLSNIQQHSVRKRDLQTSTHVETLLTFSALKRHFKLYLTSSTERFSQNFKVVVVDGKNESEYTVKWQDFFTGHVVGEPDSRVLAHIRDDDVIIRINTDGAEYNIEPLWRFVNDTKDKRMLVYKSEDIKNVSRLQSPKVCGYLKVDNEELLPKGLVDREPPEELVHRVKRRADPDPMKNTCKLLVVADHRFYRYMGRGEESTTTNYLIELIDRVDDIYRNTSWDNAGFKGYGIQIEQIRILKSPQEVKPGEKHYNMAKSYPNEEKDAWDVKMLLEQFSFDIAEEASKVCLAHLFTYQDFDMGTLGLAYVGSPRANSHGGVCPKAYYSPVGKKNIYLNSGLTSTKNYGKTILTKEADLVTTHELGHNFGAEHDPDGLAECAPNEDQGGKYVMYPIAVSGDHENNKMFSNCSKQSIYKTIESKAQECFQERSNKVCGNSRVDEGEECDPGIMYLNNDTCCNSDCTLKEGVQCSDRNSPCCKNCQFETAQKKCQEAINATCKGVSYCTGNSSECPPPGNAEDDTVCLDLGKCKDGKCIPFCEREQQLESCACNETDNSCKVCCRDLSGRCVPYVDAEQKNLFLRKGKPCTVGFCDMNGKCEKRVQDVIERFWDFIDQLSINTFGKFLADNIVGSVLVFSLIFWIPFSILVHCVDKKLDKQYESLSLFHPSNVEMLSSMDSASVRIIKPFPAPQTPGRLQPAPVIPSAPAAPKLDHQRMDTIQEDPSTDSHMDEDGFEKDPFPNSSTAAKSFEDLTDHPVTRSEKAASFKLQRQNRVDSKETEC

[9] = Reduction of metastasis formation in SCID mouse bearing human prostate tumor cells at 50 mg/kg, ip; assay type: functional; design: scale not given: the % may be the effect or the level left; settings: route intraperitoneal
Outline: (§3)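 Luciferase-transfected human prostate tumour cells implanted orthotopically into the prostate of SCID mice; daily ip dosing except weekends for six weeks. Primary tumour growth and metastasis followed weekly by luciferin bioluminescence imaging with a CCD camera.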

[10] = Apparent permeability in C57B1 mouse jejunum in using diffusion chamber; assay type: ADME, tissue-based
[11] = Apparent permeability in C57B1 mouse colon in using diffusion chamber; assay type: ADME, tissue-based; settings: not told
[12] = Tmax in C57B1 mouse at 150 mg/kg, po; assay type: ADME, organism-based; design: dose 150 mg/kg, route oral; settings: in vivo
Outline: (§4)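 Compound dissolved in normal saline/water 60/40 (20 mg/mL). Rats: fasted 12 h before and first 12 h; blood sampled 5–240 min after iv, to 8 h oral, to 24 h ip; urine collected at 24 and 48 h in metabolic cages. Mice (22–25 g, fasted 12 h): portal-vein blood under ether at 0–720 min, one mouse per time point. Plasma quantified by HPLC-MS with acyclovir internal standard.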

[13] = Cmax in C57B1 mouse at 150 mg/kg, po; assay type: ADME, organism-based; design: dose 150 mg/kg, route oral; settings: in vivo; outline: as §4
[14] = AUC in C57B1 mouse at 150 mg/kg, po; assay type: ADME, organism-based; design: dose 150 mg/kg, route oral; settings: plasma; outline: as §4
[15] = Half life in C57B1 mouse at 150 mg/kg, po; assay type: ADME, organism-based; design: dose 150 mg/kg, route oral; settings: in vivo; outline: as §4
[16] = test system: Mus musculus; experiment: Time over MIC in C57B1 mouse at 150 mg/kg, po; assay type: ADME, organism-based; design: dose 150 mg/kg, route oral; settings: in vivo; outline: as §4
[17] = AUC in Wistar rat at 50 mg/kg, iv; assay type: ADME, organism-based; design: dose 50 mg/kg, route intravenous; settings: plasma; outline: as §4
[18] = test system: Mus musculus; experiment: Acute toxicity in C57B1 mouse at 50 to 500 mg/kg; assay type: organism-based; design: dose 50-500 mg/kg; settings: in vivo
Outline: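 C57Bl mice dosed intraperitoneally daily for two weeks at 50, 250 and 500 mg/kg; monitored for toxic signs and behavioural and nutritional status.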

[19] = test system: B16-F10; experiment: Reduction in tumor colonization in C57B1 mouse bearing B16F10 cells at 50 mg/kg, ip after 21 days; assay type: functional; design: scale not given: the % may be the effect or the level left; settings: route intraperitoneal
Outline: (§5)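 Female C57Bl mice given 50k B16F10 cells via tail vein; dosing started the same day, daily except weekends for three weeks, in PBS, ip or oral (dose-response 12.5–50 mg/kg ip). Lungs fixed at day 21 and metastatic foci counted; eight mice per group.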

[20] = test system: B16-F10; experiment: Reduction in tumor colonization in of C57B1 mouse bearing B16F10 cells at 50 mg/kg, po after 21 days; assay type: functional; design: scale not given: the % may be the effect or the level left; outline: as §5
[21] = test system: B16-F10; experiment: Inhibition of metastasis formation in lungs of C57B1 mouse bearing B16F10 cells at 12.5 to 50 mg/kg, ip after 21 days; assay type: functional, Lung; settings: dose mg/kg 12.5-50; route intraperitoneal; outline: as §5
[22] = Reduction of local tumor growth in SCID mouse bearing human prostate tumor cells at 50 mg/kg, ip; assay type: functional; design: scale not given: the % may be the effect or the level left; settings: route intraperitoneal; outline: as §3
[23] = Elimination half life in Wistar rat at 50 mg/kg, iv; assay type: ADME, organism-based; design: dose 50 mg/kg, route intravenous; settings: in vivo; outline: as §4
[24] = Cmax in Wistar rat at 50 mg/kg, iv; assay type: ADME, organism-based; design: dose 50 mg/kg, route intravenous; settings: in vivo; outline: as §4
[25] = Clearance in Wistar rat at 50 mg/kg, iv; assay type: ADME, organism-based; design: dose 50 mg/kg, route intravenous; settings: in vivo; outline: as §4
[26] = Volume of distribution at steady state in Wistar rat at 50 mg/kg, iv; assay type: ADME, organism-based; design: dose 50 mg/kg, route intravenous; settings: in vivo, read-out: Vdss; outline: as §4
[27] = test system: Rattus norvegicus; experiment: Time over MIC in Wistar rat at 50 mg/kg, iv; assay type: ADME, organism-based; design: dose 50 mg/kg, route intravenous; settings: in vivo; outline: as §4
[28] = AUC in Wistar rat at 150 mg/kg, po; assay type: ADME, organism-based; design: dose 150 mg/kg, route oral; settings: plasma; outline: as §4
[29] = Elimination half life in Wistar rat at 150 mg/kg, po; assay type: ADME, organism-based; design: dose 150 mg/kg, route oral; settings: in vivo; outline: as §4
[30] = Cmax in Wistar rat at 150 mg/kg, po; assay type: ADME, organism-based; design: dose 150 mg/kg, route oral; settings: in vivo; outline: as §4
[31] = Tmax in Wistar rat at 150 mg/kg, po; assay type: ADME, organism-based; design: dose 150 mg/kg, route oral; settings: in vivo; outline: as §4
[32] = Bioavailability in Wistar rat at 150 mg/kg, po; assay type: ADME, organism-based; settings: in vivo; outline: as §4
[33] = test system: Rattus norvegicus; experiment: Time over MIC in Wistar rat at 150 mg/kg, po; assay type: ADME, organism-based; design: dose 150 mg/kg, route oral; settings: in vivo; outline: as §4
[34] = AUC in Wistar rat at 150 mg/kg, ip; assay type: ADME, organism-based; design: dose 150 mg/kg, route intraperitoneal; settings: plasma; outline: as §4
[35] = Elimination half life in Wistar rat at 150 mg/kg, ip; assay type: ADME, organism-based; design: dose 150 mg/kg, route intraperitoneal; settings: in vivo; outline: as §4
[36] = Cmax in Wistar rat at 150 mg/kg, ip; assay type: ADME, organism-based; design: dose 150 mg/kg, route intraperitoneal; settings: in vivo; outline: as §4
[37] = Tmax in Wistar rat at 150 mg/kg, ip; assay type: ADME, organism-based; design: dose 150 mg/kg, route intraperitoneal; settings: in vivo; outline: as §4
[38] = Bioavailability in Wistar rat at 150 mg/kg, ip; assay type: ADME, organism-based; settings: in vivo; outline: as §4
[39] = test system: Rattus norvegicus; experiment: Time over MIC in Wistar rat at 150 mg/kg, ip; assay type: ADME, organism-based; design: dose 150 mg/kg, route intraperitoneal; settings: in vivo; outline: as §4
[40] = Apparent permeability in Wistar rat jejunum in using diffusion chamber; assay type: ADME, tissue-based
Outline: (§6)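 Everted-free intestinal segments (jejunum, ileum, colon) from four animals mounted in Ussing chambers; compound at 600 µg/mL in mucosa buffer added to the mucosal side. Serosal samples taken at 30, 60, 90, 120, 150 min, mucosal at 0 and 150 min, with buffer replacement. Quantified by HPLC-MS; Papp reported with SD.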

[41] = Apparent permeability in Wistar rat ileum in using diffusion chamber; assay type: ADME, tissue-based; outline: as §6
[42] = Apparent permeability in Wistar rat colon in Using diffusion chamber; assay type: ADME, tissue-based; settings: not told; outline: as §6
[43] = molecular target: T2, 72 kDa type IV collagenase; settings: 100 uM
Target sequence in this assay (P08253 110-660 limits assumed): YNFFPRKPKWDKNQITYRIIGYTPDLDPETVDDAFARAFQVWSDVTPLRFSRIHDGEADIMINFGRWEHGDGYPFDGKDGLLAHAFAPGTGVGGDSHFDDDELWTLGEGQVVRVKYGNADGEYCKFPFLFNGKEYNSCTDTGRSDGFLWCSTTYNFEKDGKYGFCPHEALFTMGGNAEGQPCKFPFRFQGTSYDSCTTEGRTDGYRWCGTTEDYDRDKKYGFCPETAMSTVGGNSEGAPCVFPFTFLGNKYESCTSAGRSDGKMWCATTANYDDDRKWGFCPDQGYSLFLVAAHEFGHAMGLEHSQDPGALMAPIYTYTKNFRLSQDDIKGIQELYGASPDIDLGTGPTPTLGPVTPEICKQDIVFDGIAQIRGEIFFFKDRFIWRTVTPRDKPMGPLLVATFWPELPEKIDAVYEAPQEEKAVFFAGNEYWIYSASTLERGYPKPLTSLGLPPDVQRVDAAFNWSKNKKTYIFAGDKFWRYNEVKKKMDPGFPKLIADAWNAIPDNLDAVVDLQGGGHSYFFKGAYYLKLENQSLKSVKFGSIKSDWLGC

N[C@@H]1CCCC[C@H]1NC(=O)P(=O)(O)O (relative stereo)
IC50 [1]: 90 µM
IC50 [2]: > 100 µM
IC50 [3]: 25 µM
IC50 [4]: 50 µM
IC50 [5]: > 100 µM
IC50 [6]: > 100 µM
IC50 [7]: 55 µM
IC50 [8]: > 100 µM

N[C@H]1CCCC[C@H]1NC(=O)P(=O)(O)O (relative stereo)
Activity [9]: 90%
Papp [10]: 8.3 ×10⁻⁶ cm/s
Papp [11]: 2.4 ×10⁻⁶ cm/s
Tmax [12]: 1 h
Cmax [13]: 544 ng/mL
AUC [14]: 4500 ng·h/mL
half-life [15]: 811 min
T>MIC [16]: > 12 h
AUC [17]: 127 µg·h/mL
IC50 [1]: > 100 µM
IC50 [2]: 4 µM
IC50 [3]: > 100 µM
IC50 [4]: > 100 µM
IC50 [5]: 20 µM
IC50 [6]: > 100 µM
IC50 [7]: > 100 µM
IC50 [8]: > 100 µM
Activity [18]: Non-toxic
Activity [19]: 85%
Activity [20]: 95%
Inhibition [21]: 50%
Activity [22]: 60%
half-life [23]: 18.8 min
Cmax [24]: 306 µg/mL
clearance [25]: 6.9 mL/min/kg
Vd [26]: 0.186 L/kg
T>MIC [27]: > 4 h
AUC [28]: 1320 ng·h/mL
half-life [29]: 126 min
Cmax [30]: 712 ng/mL
Tmax [31]: 17.4 min
bioavailability [32]: 0.35%
T>MIC [33]: > 6 h
AUC [34]: 44600 ng·h/mL
half-life [35]: 108 min
Cmax [36]: 144 µg/mL
Tmax [37]: 30 s
bioavailability [38]: 11.8%
T>MIC [39]: > 24 h
Papp [40]: 7.9 ×10⁻⁶ cm/s
Papp [41]: 7.01 ×10⁻⁶ cm/s
Papp [42]: 9.27 ×10⁻⁶ cm/s
inhibition [43]: 90%
